Test results from ChEMBL document CHEMBL5260840 (J Med Chem, 2019).

How the values were obtained:
[1] = target: T1, DDB1- and CUL4-associated factor 15/Bromodomain-containing protein 7 (Homo sapiens) (UniProt Q9NPI1+Q66K64); test: PROTAC activity at DCAF15/BRD7 in human HeLa cells assessed as remaining BRD7 protein level at 1 uM incubated for 16 hrs by Western blot analysis relative to control; format: cell-based
[2] = target: T1, DDB1- and CUL4-associated factor 15/Bromodomain-containing protein 7 (Homo sapiens); test: PROTAC activity at DCAF15/BRD7 in human HeLa cells assessed as remaining BRD7 protein level at 1 uM incubated for 4 hrs by Western blot analysis relative to control; format: cell-based
[3] = target: T2, DDB1- and CUL4-associated factor 15/Bromodomain-containing protein 9 (Homo sapiens) (UniProt Q9H8M2+Q66K64); test: PROTAC activity at DCAF15/BRD9 in human HeLa cells assessed as remaining BRD9 protein level at 1 uM incubated for 16 hrs by Western blot analysis relative to control; format: cell-based
T2 sequence (Q66K64 whole entry, looked up): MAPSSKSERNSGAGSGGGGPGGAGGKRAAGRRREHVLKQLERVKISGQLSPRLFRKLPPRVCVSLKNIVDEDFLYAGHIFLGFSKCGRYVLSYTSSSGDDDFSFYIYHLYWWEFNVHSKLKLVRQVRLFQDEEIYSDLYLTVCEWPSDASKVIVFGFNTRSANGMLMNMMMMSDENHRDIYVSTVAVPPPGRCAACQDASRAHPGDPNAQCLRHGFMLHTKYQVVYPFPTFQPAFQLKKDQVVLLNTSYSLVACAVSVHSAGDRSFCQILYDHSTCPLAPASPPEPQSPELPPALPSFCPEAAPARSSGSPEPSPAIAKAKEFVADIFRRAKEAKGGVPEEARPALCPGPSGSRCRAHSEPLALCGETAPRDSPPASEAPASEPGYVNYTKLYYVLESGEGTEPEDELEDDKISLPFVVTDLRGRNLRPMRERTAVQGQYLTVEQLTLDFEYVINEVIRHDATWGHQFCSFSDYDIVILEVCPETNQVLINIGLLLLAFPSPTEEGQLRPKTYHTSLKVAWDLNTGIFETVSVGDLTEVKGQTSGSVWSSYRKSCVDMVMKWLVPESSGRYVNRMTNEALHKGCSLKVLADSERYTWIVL
T2 sequence (Q9H8M2 whole entry, looked up): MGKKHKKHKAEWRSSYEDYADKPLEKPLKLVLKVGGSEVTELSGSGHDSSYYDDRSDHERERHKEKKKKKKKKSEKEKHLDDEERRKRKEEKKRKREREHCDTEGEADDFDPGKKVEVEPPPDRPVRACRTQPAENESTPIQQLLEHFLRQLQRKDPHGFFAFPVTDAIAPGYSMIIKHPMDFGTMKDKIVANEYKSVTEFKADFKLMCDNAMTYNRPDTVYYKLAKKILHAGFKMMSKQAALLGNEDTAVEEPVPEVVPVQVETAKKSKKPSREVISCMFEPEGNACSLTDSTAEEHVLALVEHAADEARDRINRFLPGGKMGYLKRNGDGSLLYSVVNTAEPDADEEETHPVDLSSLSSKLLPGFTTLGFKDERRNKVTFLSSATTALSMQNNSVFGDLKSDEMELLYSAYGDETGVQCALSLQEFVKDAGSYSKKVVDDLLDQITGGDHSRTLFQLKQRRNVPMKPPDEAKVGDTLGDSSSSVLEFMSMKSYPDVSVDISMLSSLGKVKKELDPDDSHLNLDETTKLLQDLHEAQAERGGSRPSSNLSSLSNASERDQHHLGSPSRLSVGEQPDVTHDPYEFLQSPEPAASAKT

[4] = target: T2, DDB1- and CUL4-associated factor 15/Bromodomain-containing protein 9 (Homo sapiens); test: PROTAC activity at DCAF15/BRD9 in human HeLa cells assessed as remaining BRD9 protein level at 1 uM incubated for 4 hrs by Western blot analysis relative to control; format: cell-based
[5] = target: T3, von Hippel-Lindau disease tumor suppressor/Bromodomain-containing protein 7 (Homo sapiens) (UniProt Q9NPI1+P40337); test: PROTAC activity at VHL/BRD7 in human HeLa cells assessed as remaining BRD7 protein level at 1 uM incubated for 16 hrs by Western blot analysis relative to control; format: cell-based
T3 sequence (P40337 whole entry, looked up): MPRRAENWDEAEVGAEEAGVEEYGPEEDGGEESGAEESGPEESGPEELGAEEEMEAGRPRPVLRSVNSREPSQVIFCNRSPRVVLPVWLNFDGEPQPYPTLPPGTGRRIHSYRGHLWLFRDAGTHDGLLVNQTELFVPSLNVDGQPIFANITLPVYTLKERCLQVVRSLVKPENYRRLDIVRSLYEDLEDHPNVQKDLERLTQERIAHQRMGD
T3 sequence (Q9NPI1 whole entry, looked up): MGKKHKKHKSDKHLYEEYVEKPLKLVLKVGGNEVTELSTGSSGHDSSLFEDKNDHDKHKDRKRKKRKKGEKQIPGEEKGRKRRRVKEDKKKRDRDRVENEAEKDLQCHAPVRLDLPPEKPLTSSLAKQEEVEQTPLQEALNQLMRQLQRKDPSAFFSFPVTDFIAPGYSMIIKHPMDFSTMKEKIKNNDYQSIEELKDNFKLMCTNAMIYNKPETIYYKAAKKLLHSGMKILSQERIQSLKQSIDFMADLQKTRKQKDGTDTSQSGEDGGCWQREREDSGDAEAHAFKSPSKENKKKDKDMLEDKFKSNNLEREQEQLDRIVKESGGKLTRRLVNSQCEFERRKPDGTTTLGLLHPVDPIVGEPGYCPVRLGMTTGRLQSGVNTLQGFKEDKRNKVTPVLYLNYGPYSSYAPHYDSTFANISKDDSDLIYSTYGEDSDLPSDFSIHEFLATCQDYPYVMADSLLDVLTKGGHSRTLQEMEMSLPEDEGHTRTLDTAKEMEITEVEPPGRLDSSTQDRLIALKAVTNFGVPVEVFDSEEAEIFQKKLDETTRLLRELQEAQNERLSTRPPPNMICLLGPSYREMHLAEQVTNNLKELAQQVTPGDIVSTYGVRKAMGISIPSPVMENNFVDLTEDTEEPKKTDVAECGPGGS

[6] = target: T3, von Hippel-Lindau disease tumor suppressor/Bromodomain-containing protein 7 (Homo sapiens); test: PROTAC activity at VHL/BRD7 in human HeLa cells assessed as remaining BRD7 protein level at 1 uM incubated for 4 hrs by Western blot analysis relative to control; format: cell-based
[7] = target: T4, von Hippel-Lindau disease tumor suppressor/Bromodomain-containing protein 9 (Homo sapiens) (UniProt Q9H8M2+P40337); test: PROTAC activity at VHL/BRD9 in human HeLa cells assessed as remaining BRD9 protein level at 1 uM incubated for 16 hrs by Western blot analysis relative to control; format: cell-based
T4 sequence (P40337 whole entry, looked up): as the sequence (P40337 whole entry, looked up) above
T4 sequence (Q9H8M2 whole entry, looked up): as the sequence (Q9H8M2 whole entry, looked up) above
Procedure, shortened: (§1)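 HeLa cells treated with compound for the stated time before harvest; BRD9, BRD7 and β-actin detected by Western blot with β-actin loading control; band intensities quantified.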

A204 = test: Antiproliferative activity against human A204 cells assessed as inhibition of cell growth incubated for 7 days by CellTiterGlo assay; format: functional, cell-based; details: A204, 168 h
EOL1 = test: Antiproliferative activity against human EOL1 cells assessed as inhibition of cell growth incubated for 7 days by CellTiterGlo assay; format: functional, cell-based; details: EOL1, 168 h
[8] = target: T5, Protein cereblon/Bromodomain-containing protein 7 (Homo sapiens) (UniProt Q9NPI1+Q96SW2); test: PROTAC activity at CRBN/BRD7 in human HeLa cells assessed as remaining BRD7 protein level at 1 uM incubated for 4 hrs by Western blot analysis relative to control; format: cell-based
T5 sequence (Q96SW2 whole entry, looked up): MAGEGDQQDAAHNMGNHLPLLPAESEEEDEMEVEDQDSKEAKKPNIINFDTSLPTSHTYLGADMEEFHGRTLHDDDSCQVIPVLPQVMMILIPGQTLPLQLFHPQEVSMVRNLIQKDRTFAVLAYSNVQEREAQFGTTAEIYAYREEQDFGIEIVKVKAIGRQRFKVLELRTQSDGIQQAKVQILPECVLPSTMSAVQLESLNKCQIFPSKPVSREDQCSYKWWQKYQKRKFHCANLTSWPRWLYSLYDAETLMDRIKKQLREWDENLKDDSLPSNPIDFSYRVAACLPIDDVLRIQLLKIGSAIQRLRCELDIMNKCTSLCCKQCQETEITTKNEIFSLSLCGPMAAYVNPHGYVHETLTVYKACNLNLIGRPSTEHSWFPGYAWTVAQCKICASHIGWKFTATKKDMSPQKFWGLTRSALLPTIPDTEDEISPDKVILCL
T5 sequence (Q9NPI1 whole entry, looked up): as the sequence (Q9NPI1 whole entry, looked up) above
Procedure, shortened: (§2)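 Cells given 1 µM compound before harvest: HeLa 4 h, RI-1 2 h and 8 h. BRD9, BRD7 and β-actin detected by Western blot; band intensities quantified.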

[9] = target: T6, Protein cereblon/Bromodomain-containing protein 9 (Homo sapiens) (UniProt Q9H8M2+Q96SW2); test: PROTAC activity at CRBN/BRD9 in human HeLa cells assessed as remaining BRD9 protein level at 1 uM incubated for 4 hrs by Western blot analysis relative to control; format: cell-based; procedure, shortened: as §2
T6 sequence (Q96SW2 whole entry, looked up): as the sequence (Q96SW2 whole entry, looked up) above
T6 sequence (Q9H8M2 whole entry, looked up): as the sequence (Q9H8M2 whole entry, looked up) above

[10] = target: T5, Protein cereblon/Bromodomain-containing protein 7 (Homo sapiens); test: PROTAC activity at CRBN/BRD7 in human HeLa cells assessed as remaining BRD7 protein level at 1 uM incubated for 16 hrs by Western blot analysis relative to control; format: cell-based
Procedure, shortened: (§3)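 HeLa cells given 1 µM compound for 16 h before harvest. BRD9, BRD7 and β-actin detected by Western blot; band intensities quantified.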

[11] = target: T6, Protein cereblon/Bromodomain-containing protein 9 (Homo sapiens); test: PROTAC activity at CRBN/BRD9 in human HeLa cells assessed as remaining BRD9 protein level at 1 uM incubated for 16 hrs by Western blot analysis relative to control; format: cell-based; procedure, shortened: as §3
[12] = target: T3, von Hippel-Lindau disease tumor suppressor/Bromodomain-containing protein 7 (Homo sapiens); test: PROTAC activity at VHL/BRD7 in human Ri-1 cells assessed as remaining BRD7 protein level at 1 uM incubated for 2 hrs by Western blot analysis relative to control; format: cell-based
[13] = target: T4, von Hippel-Lindau disease tumor suppressor/Bromodomain-containing protein 9 (Homo sapiens); test: PROTAC activity at VHL/BRD9 in human Ri-1 cells assessed as remaining BRD9 protein level at 1 uM incubated for 2 hrs by Western blot analysis relative to control; format: cell-based
Procedure, shortened: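 Ri-1 cells exposed to compound for the stated time before harvest; BRD9, BRD7 and β-actin measured by Western blot, band intensities quantified and set against DMSO-treated control.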

[14] = target: T4, von Hippel-Lindau disease tumor suppressor/Bromodomain-containing protein 9 (Homo sapiens); test: PROTAC activity at VHL/BRD9 in human HeLa cells assessed as protein degradation at 1 uM incubated for 4 hrs by Western blot analysis relative to control; format: cell-based; procedure, shortened: as §1
[15] = target: T3, von Hippel-Lindau disease tumor suppressor/Bromodomain-containing protein 7 (Homo sapiens); test: PROTAC activity at VHL/BRD7 in human HeLa cells assessed as protein degradation at 1 uM incubated for 4 hrs by Western blot analysis relative to control; format: cell-based
[16] = target: T3, von Hippel-Lindau disease tumor suppressor/Bromodomain-containing protein 7 (Homo sapiens); test: PROTAC activity at VHL/BRD7 in human HeLa cells assessed as protein degradation at 1 uM incubated for 16 hrs by Western blot analysis relative to control; format: cell-based
[17] = target: T4, von Hippel-Lindau disease tumor suppressor/Bromodomain-containing protein 9 (Homo sapiens); test: PROTAC activity at VHL/BRD9 in human HeLa cells assessed as protein degradation at 1 uM incubated for 16 hrs by Western blot analysis relative to control; format: cell-based; procedure, shortened: as §1

T1 sequence (Q66K64 whole entry, looked up): as the sequence (Q66K64 whole entry, looked up) above
T1 sequence (Q9NPI1 whole entry, looked up): as the sequence (Q9NPI1 whole entry, looked up) above

Row | Structure (SMILES) | Activity [5] [%] | Activity [6] [%] | Activity [7] [%] | further results
1 | COc1cc(-c2cn(C)c(=O)c3cnccc23)cc(OC)c1CN1CCN(CCOCCOCCOCCOCC(=O)NCc2ccc(S(=O)(=O)Nc3cccc4c(Cl)c[nH]c34)cc2)CC1 |  |  |  | Activity [1]: 86%; Activity [2]: 81%; Activity [3]: 86%; Activity [4]: 126%
2 | COc1cc(-c2cn(C)c(=O)c3cnccc23)cc(OC)c1CN1CCN(CCOCCOCCOCCOCCOCC(=O)N[C@H](C(=O)N2C[C@H](O)C[C@H]2C(=O)NCc2ccc(-c3scnc3C)cc2)C(C)(C)C)CC1 | 54 | 104 | 112 | 
3 | COc1cccc2c1C(=O)c1c(O)c3c(c(O)c1C2=O)C[C@@](O)(C(=O)CO)C[C@@H]3O[C@H]1C[C@H](N)[C@H](O)[C@H](C)O1 [DOXORUBICIN] |  |  |  | IC50 (A204): 6.48 nM; IC50 (EOL1): 1.27 nM
4 | COc1cc(-c2cn(C)c(=O)c3cnccc23)cc(OC)c1CN1CCN(CCOCCOCC(=O)NCc2ccc(S(=O)(=O)Nc3cccc4c(Cl)c[nH]c34)cc2)CC1 |  |  |  | Activity [1]: 86%; Activity [2]: 101%; Activity [3]: 81%; Activity [4]: 125%
5 | COc1cc(-c2cn(C)c(=O)c3cnccc23)cc(OC)c1CN1CCN(CCCCCOCCOCC(=O)N[C@H](C(=O)N2C[C@H](O)C[C@H]2C(=O)NCc2ccc(-c3scnc3C)cc2)C(C)(C)C)CC1 | 80 | 106 | 61 | 
6 | COc1cc(-c2cn(C)c(=O)c3cnccc23)cc(OC)c1CN1CCN(CCOCCOCCOc2cc(-c3scnc3C)ccc2CNC(=O)[C@@H]2C[C@@H](O)CN2C(=O)[C@@H](NC(=O)C2(C#N)CC2)C(C)(C)C)CC1 | 187 | 88 | 63 | 
7 | COc1cc(-c2cn(C)c(=O)c3cnccc23)cc(OC)c1CN1CCN(CCOCCOCCOc2cc(-c3scnc3C)ccc2CNC(=O)[C@@H]2C[C@@H](O)CN2C(=O)[C@@H](NC(C)=O)C(C)(C)C)CC1 | 107 | 95 | 156 | 
8 | COc1cc(-c2cn(C)c(=O)c3cnccc23)cc(OC)c1CN(C)C |  | 90 |  | IC50 (A204): 372 nM; IC50 (EOL1): 89.3 nM
9 | COc1cc(-c2cn(C)c(=O)c3cnccc23)cc(OC)c1CN(C)CC(=O)NCCOCCOCCNc1cccc2c1C(=O)N(C1CCC(=O)NC1=O)C2=O (centres undefined) |  |  |  | IC50 (A204): 89.8 nM; IC50 (EOL1): 4.87 nM
10 | COc1cc(-c2cn(C)c(=O)c3cnccc23)cc(OC)c1CN1CCN(C(=O)COCCOCCOCN[C@H](C(=O)N2C[C@H](O)C[C@H]2C(=O)NCc2ccc(-c3scnc3C)cc2)C(C)(C)C)CC1 | 113 |  | 73 | 
11 | COc1cc(-c2cn(C)c(=O)c3cnccc23)cc(OC)c1CN1CCN(CCOCCOCCOCCOCCOc2cc(-c3scnc3C)ccc2CNC(=O)[C@@H]2C[C@@H](O)CN2C(=O)[C@@H](NC(=O)C2(F)CC2)C(C)(C)C)CC1 | 163 | 110 | 97 | 
12 | COc1cc(-c2cn(C)c(=O)c3cnccc23)cc(OC)c1CN1CCN(CCOCCOCCOCCOCCOc2cc(-c3scnc3C)ccc2CNC(=O)[C@@H]2C[C@@H](O)CN2C(=O)[C@@H](NC(=O)C2(C#N)CC2)C(C)(C)C)CC1 | 124 | 89 | 98 | 
13 | COc1cc(-c2cn(C)c(=O)c3cnccc23)cc(OC)c1CN1CCN(CCOCCOCCOCCOCC(=O)NCCNc2cccc3c2C(=O)N(C2CCC(=O)NC2=O)C3=O)CC1 (centres undefined) |  |  |  | Activity [8]: 106%; Activity [9]: 19%; Activity [10]: 94%; Activity [11]: 11%
14 | COc1cc(-c2cn(C)c(=O)c3cnccc23)c(OC)cc1CN1CCN(CCCCCOCCOc2cc(-c3scnc3C)ccc2CNC(=O)[C@@H]2C[C@@H](O)CN2C(=O)[C@@H](NC(=O)C2(F)CC2)C(C)(C)C)CC1 |  | 336 |  | Activity [12]: 102%; Activity [13]: 89%
15 | COc1cc(-c2cn(C)c(=O)c3cnccc23)c(OC)cc1CN1CCN(CCCCCOc2cc(-c3scnc3C)ccc2CNC(=O)[C@@H]2C[C@@H](O)CN2C(=O)[C@@H](NC(=O)C2(F)CC2)C(C)(C)C)CC1 |  | 151 |  | Activity [12]: 65%; Activity [13]: 65%
16 | COc1cc(-c2cn(C)c(=O)c3cnccc23)cc(OC)c1CN1CC(NC(=O)CCCCOc2cc(-c3scnc3C)ccc2CNC(=O)[C@@H]2C[C@@H](O)CN2C(=O)[C@@H](NC(=O)C2(F)CC2)C(C)(C)C)C1 |  | 25 |  | Activity [12]: 70%; Activity [13]: 68%
17 | COc1cc(-c2cn(C)c(=O)c3cnccc23)cc(OC)c1CN1CCN(CCOCCOCCOCCOc2cc(-c3scnc3C)ccc2CNC(=O)[C@@H]2C[C@@H](O)CN2C(=O)[C@@H](NC(=O)C2(F)CC2)C(C)(C)C)CC1 |  | 182 |  | Activity [12]: 125%; Activity [13]: 105%
18 | COc1cc(-c2cn(C)c(=O)c3cnccc23)c(OC)cc1CN(C)C |  |  |  | IC50 (A204): 3550 nM; IC50 (EOL1): 339 nM
19 | COc1cc(-c2cn(C)c(=O)c3cnccc23)cc(OC)c1CN1CCN(CCOCCOCCOCCOCCOc2cc(-c3scnc3C)ccc2CNC(=O)[C@@H]2C[C@@H](O)CN2C(=O)[C@@H](NC(C)=O)C(C)(C)C)CC1 | 98 | 109 | 114 | 
20 | COc1cc(-c2cn(C)c(=O)c3cnccc23)cc(OC)c1CN1CCN(CCOCCOCCOCCOCC(=O)N[C@H](C(=O)N2C[C@H](O)C[C@H]2C(=O)NCc2ccc(-c3scnc3C)cc2)C(C)(C)C)CC1 | 73 | 81 | 78 | Activity [14]: 20%; Activity [15]: 20%; Activity [16]: 30%; Activity [17]: 30%
21 | COc1cc(-c2cn(C)c(=O)c3cnccc23)cc(OC)c1CN1CCN(CCOCCOCCOCC(=O)N[C@H](C(=O)N2C[C@H](O)C[C@H]2C(=O)NCc2ccc(-c3scnc3C)cc2)C(C)(C)C)CC1 | 106 | 107 | 95 | 
22 | COc1cc(-c2cn(C)c(=O)c3cnccc23)c(OC)cc1CN1CCN(CCOCCOCCOc2cc(-c3scnc3C)ccc2CNC(=O)[C@@H]2C[C@@H](O)CN2C(=O)[C@@H](NC(=O)C2(F)CC2)C(C)(C)C)CC1 |  | 126 |  | Activity [12]: 149%; Activity [13]: 125%
